Only some compounds are listed: those with a hit (about 0.63% of all), similar ones and a draw of the others.
TRPML3 agonist: activates the human TRPML3 channel | Q8TDD5 | HEK293 TRPML3-YFP, Fluo-8 calcium fluorescence; 100% = the carbachol control signal | activation, % at 3 µM | 220,000 tested, 0.29% active | AID 1448;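 active means activation above its plate's cutoff, the mean activation of the plate's test wells plus 3 SD, cut at about 12% in these data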
Target sequence (Q8TDD5 whole entry, looked up): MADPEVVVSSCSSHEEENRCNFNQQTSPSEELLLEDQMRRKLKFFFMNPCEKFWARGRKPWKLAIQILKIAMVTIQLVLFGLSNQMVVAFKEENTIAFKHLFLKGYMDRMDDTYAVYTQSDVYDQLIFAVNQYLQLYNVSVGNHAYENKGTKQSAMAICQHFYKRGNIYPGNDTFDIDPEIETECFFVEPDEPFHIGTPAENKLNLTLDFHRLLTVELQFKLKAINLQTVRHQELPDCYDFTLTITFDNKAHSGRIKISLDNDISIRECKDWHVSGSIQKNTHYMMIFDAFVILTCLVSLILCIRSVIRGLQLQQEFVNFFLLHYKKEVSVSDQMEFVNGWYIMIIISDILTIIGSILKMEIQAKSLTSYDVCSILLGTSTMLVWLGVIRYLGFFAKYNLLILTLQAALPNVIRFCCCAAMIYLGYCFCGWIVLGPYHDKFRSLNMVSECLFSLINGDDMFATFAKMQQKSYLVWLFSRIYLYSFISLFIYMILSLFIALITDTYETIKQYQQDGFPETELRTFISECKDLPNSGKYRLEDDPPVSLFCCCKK
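Test system: HEK293 cells stably carrying human TRPML3-YFP; Doses: single dose, 3 µM final nominal compound, 0.3% DMSO final; Schedule: dye loading 1 h 37 °C then 30 min ambient, 125 s read; Technique: Fluo-8 calcium fluorescence; Benchmarks: high control carbachol 87 µM, low control DMSO.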
zfTRPN1 agonist: agonists of zebrafish TRPN1 channel | HEK293 zebrafish TRPN1-YFP, Fluo-8 calcium fluorescence; 100% = response to 87 µM carbachol | activation, % at 3 µM | 220,000 tested, 0.18% active;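 active means activation above its plate's cutoff, the mean activation of test wells on that plate plus 3 SD, cut at about 19% in these data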
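Material: zebrafish TRPN1-YFP in HEK293 cells. Doses: one dose of 3 µM, 0.3% DMSO. Incubation: dye 1 h 37 °C plus 30 min RT. Measured by: intracellular calcium fluorescence with Fluo-8.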
IDE cell inh: cellular human IDE inhibition. 320,000 tested, 0.41% active. inhibition, % at 5.59 µM. HEK cells, FAbetaB cleavage, fluorescence polarization;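 active means percent inhibition above the average of all tested compounds plus 3 SD, set per screening campaign, cut at about 16% in these data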;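 further: IDE supplied by intact live HEK cells; FP after avidin binding of uncleaved biotin substrate so inhibition keeps polarization high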
IDE act: IDE (human) activation, cell-based. activation, % at 5.96 µM. P14735. HEK cells, FAbeta-B cleavage, fluorescence polarization; 0% vehicle, 100% cell-free pure enzyme wells. 340,000 tested, 0.073% active;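 active means activation above the mean of all tested compounds plus 3 SD, set per screening campaign, cut at about 17% in these data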
IDE cell inh cf: cellular human IDE inhibition, confirmation. HEK cells, FAbetaB cleavage, fluorescence polarization. inhibition, % at 5.59 µM. 1,200 tested, 51% active. shares compounds with IDE cell inh;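 active means mean inhibition across triplicate wells above the cutoff set by the earlier primary insulin-degrading enzyme screen, cut at about 16% in these data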
HEK cytotox: kills HEK cells in IDE inhibitor counter-screen; HEK293 cytotoxicity, ATP luminescence; inhibition, % at 5.59 µM; 1,200 tested, 28% active; shares compounds with IDE cell inh; in the data active means inhibition above about 22%
Each line names hits and unclear results; the compound was inactive in the other large screens (follow-up assays come after a bar, where shown).

Cc1ccc(S(=O)(=O)N2CCN(C(=O)COC(=O)CCOc3ccccc3C)CC2)c(C)c1	none (no result: TRPML3 agonist, zfTRPN1 agonist, IDE cell inh)
O=C1CCC/C(=N/NC(=O)c2sc3ccccc3c2Cl)C1	IDE cell inh 26.3 | IDE cell inh cf 27.0 | HEK cytotox inactive
COc1ccc(Nc2nc(-c3sc(C)nc3C)cs2)c(OC)c1	IDE cell inh 21 (no result: TRPML3 agonist, zfTRPN1 agonist) | IDE cell inh cf inactive | HEK cytotox 62
COc1cccc(OCCNc2cc(N3CCOCC3)ccc2[N+](=O)[O-])c1	none
CCN(CC)c1ccc2cc(C(C)=O)c(=O)oc2c1	IDE cell inh 35.3 | IDE cell inh cf 17.9 | HEK cytotox inactive
COCCNC(=O)c1cn(C)c2ccccc2c1=O	none
CC(C)C(C(=O)NC1CCCC1)N(CC1CCCO1)C(=O)CNS(=O)(=O)c1ccc(F)cc1 (configuration not stated)	none (no result: TRPML3 agonist, zfTRPN1 agonist)
C=CCOC(=O)C1=C(C)NC(SCC(=O)Nc2ccccc2)=C(C#N)C1c1ccco1 (configuration not stated)	none
Cc1ccccc1-c1nc(CN2CCC(C(=O)NCc3cccs3)CC2)c(C)o1	none
COc1cc(/C=C(\C#N)c2nc3ccccc3n2C)cc(OC)c1O	TRPML3 agonist 17, zfTRPN1 agonist 37, IDE cell inh 166 | IDE cell inh cf 26 | HEK cytotox inactive
CC(C)n1cc(/C=C/c2cc[n+](C)cc2)c2ccccc21	none (no result: TRPML3 agonist, zfTRPN1 agonist, IDE cell inh)
Cc1ccc(-c2ccccc2NC(=O)CS(=O)CC(=O)Nc2ccc(C)c(Cl)c2)o1 (configuration not stated)	IDE cell inh 26 (no result: TRPML3 agonist, zfTRPN1 agonist) | IDE cell inh cf inactive | HEK cytotox inactive
COc1ccc(-c2c(C)c3ccc(O)cc3oc2=O)cc1OC	none (no result: TRPML3 agonist, zfTRPN1 agonist)
CCOc1ccc(NC(=O)CSc2nc3[nH]ncc3c(=O)n2-c2ccccc2OC)cc1	IDE cell inh 61.9 | IDE cell inh cf inactive | HEK cytotox inactive
O=C(CN1C(=O)c2ccccc2C1=O)NCC(=O)Nc1ccccc1	none (no result: TRPML3 agonist, zfTRPN1 agonist, IDE cell inh)
Cn1c(N)c(C(=O)COC(=O)CSc2ccc3ccccc3c2)c(=O)n(C)c1=O	IDE cell inh 17.6 | IDE cell inh cf inactive | HEK cytotox inactive
Cc1nc2ccccc2c(=O)n1-c1ccc(NS(=O)(=O)c2ccc(F)cc2)cc1	IDE cell inh 22 (no result: TRPML3 agonist, zfTRPN1 agonist) | IDE cell inh cf inactive | HEK cytotox inactive
CCCOc1ccc(-c2c(C(=O)N/N=C(\C)COc3ccccc3)nnn2-c2nonc2N)cc1	IDE cell inh 20 (no result: TRPML3 agonist, zfTRPN1 agonist) | IDE cell inh cf inactive | HEK cytotox inactive
COc1cccc(/C=C(\C#N)c2nc3ccccc3[nH]2)c1OCC(=O)O	none (no result: TRPML3 agonist, zfTRPN1 agonist)
COc1ccc(/C=C(\C#N)c2nc3ccccc3[nH]2)cc1O	none (no result: TRPML3 agonist, zfTRPN1 agonist, IDE cell inh)
CCN(CC)c1ccc2cc(C=O)c(=O)oc2c1	TRPML3 agonist 19.4, zfTRPN1 agonist 38.8, IDE cell inh 90.5 | IDE cell inh cf 67.3 | HEK cytotox inactive
O=C(CNC(=O)c1ccc(S(=O)(=O)N2CCCC2)cc1)N/N=C/c1ccc(Cl)cc1Cl	IDE cell inh 23.5 | IDE cell inh cf inactive | HEK cytotox inactive
COc1ccc(-n2c(SCC(=O)Nc3ccccc3C)nc(O)c(Cc3ccccc3)c2=O)cc1	none (no result: TRPML3 agonist, zfTRPN1 agonist)
Cn1c(CSCc2ccccc2)n[nH]c1=S	none
O=C(CNC(=O)c1ccc(S(=O)(=O)N2CCCC2)cc1)N/N=C/c1ccccc1	none
CN(C)c1ccc2c(c1)OC(N)=C(C#N)C2c1cccc(F)c1 (configuration not stated)	IDE cell inh 27.8 | IDE cell inh cf 16.3 | HEK cytotox 71.8
COC(=O)c1ccc(C2C(C#N)=C(N)Oc3cc(O)ccc32)cc1 (configuration not stated)	IDE cell inh 23.7 (no result: TRPML3 agonist, zfTRPN1 agonist) | IDE cell inh cf inactive | HEK cytotox inactive
COc1c(O)ccc(/C=C(\C#N)c2nc3ccccc3[nH]2)c1[N+](=O)[O-]	IDE cell inh 17 | IDE cell inh cf inactive | HEK cytotox inactive
CCCCCCCN1CCC(=O)N([C@H](CO)c2ccccc2)CC1	none (no result: TRPML3 agonist, zfTRPN1 agonist)
CCN(CC)C(=O)Cn1c(C)c(/C=C/c2cc[n+](C)cc2)c2ccccc21	IDE cell inh 26 (no result: TRPML3 agonist, zfTRPN1 agonist) | IDE cell inh cf 24 | HEK cytotox inactive
Cc1ccc(-c2c(C(=O)N/N=C/c3ccoc3)nnn2-c2nonc2N)cc1	none (no result: TRPML3 agonist, zfTRPN1 agonist)
